Rows were chosen to be rich in hits. Some 1.3% of all compounds tested hit in one or more screens of this group.
HGIII-sPLA2 inh: human group III sPLA2 inhibitors, primary screen, biochemical, QFRET, BODIPY PC-A2 liposome substrate. AID 743126, 2013. 0.56% of 370,000 active. Group 3 secretory phospholipase A2 (Homo sapiens), Q9NZ20. QFRET BODIPY PC-A2 liposome hydrolysis, fluorescence. inhibition, % at 12.2 µM;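 active means inhibition above mean plus 3 SD of compounds lying within the high and low control bounds, cut at about 19% in these data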;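 further: 0% = median of test compound wells and 100% = no enzyme DMSO wells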
Target sequence (Q9NZ20 whole entry, looked up): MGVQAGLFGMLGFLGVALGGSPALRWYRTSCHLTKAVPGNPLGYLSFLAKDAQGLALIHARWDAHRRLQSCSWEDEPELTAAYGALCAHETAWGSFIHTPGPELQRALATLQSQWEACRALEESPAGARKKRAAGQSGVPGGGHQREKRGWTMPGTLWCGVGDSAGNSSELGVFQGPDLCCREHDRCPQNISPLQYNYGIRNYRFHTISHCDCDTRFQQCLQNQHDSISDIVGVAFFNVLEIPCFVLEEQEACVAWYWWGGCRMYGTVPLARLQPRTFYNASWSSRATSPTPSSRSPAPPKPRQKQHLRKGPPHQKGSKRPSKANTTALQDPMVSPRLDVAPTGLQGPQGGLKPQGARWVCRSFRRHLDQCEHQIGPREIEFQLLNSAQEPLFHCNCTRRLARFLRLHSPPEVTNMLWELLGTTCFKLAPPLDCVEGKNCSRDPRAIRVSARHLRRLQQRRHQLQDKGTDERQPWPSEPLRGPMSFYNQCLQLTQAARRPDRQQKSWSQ
MT1-MMP act inh: blockers of MT1-MMP proenzyme processing, primary screen, HT1080 RFP-PRO-GFP cells, GFP/RFP fluorescence. Matrix metalloproteinase-14 (Homo sapiens), P50281. GFP/RFP ratio fluorescence, overnight; percent of plate control window, DMSO zero. GFP/RFP ratio change, % at 20 µM. 0.061% of 360,000 active;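 active means GFP/RFP ratio change of at least 30% with cell ATP level not reduced by more than half and red fluorescence within 50% of control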
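Material – HT1080 RFP-PRO-GFP cells · Control set – DMSO wells and RFP-L50D-GFP cells · Incubation – overnight cell settling, then overnight compound exposure, 37 °C, 5% CO2 · Compound dosing – single-point 20 µM compound, 1% DMSO · Read-out – GFP/RFP fluorescence ratio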
Efflux pump inh: inhibitors of Candida efflux pumps in yeast, primary screen, S. cerevisiae, Nile Red, multiplex; 0.44% of 330,000 active; inhibition, % at 10 µM; AID 485275, 2010; S. cerevisiae Candida pump triplex;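 active means plate passing quality check with inhibition over a set limit, or well fluorescence over plate mean plus 4 SD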;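 further: Nile Red retained in pooled yeast measured as flow cytometry median fluorescence; 0% = buffer negative control and 100% = Enniatin B positive control; higher means more Nile Red kept so more efflux inhibition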
TAG inh: inhibitors of triacylglycerol accumulation, primary screen, cell-based, uHTS, fluorescence, H9c2 | 0.66% of 230,000 active | H9c2 cells, Nile Red lipid (TAG) fluorescence; cells loaded with 200 µM oleic acid | inhibition, % at 12.5 µM;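 active means pattern-corrected inhibition of lipid staining of at least 50% with the nuclear-stain viability signal not falling by more than 50%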;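 further: 0% = DMSO wells and 100% = triacsin C control wells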
sPLA2 confirm: human group III sPLA2 inhibitors, confirmation, biochemical, QFRET, triplicate | shares compounds with HGIII-sPLA2 inh | recombinant hGIII-sPLA2, BODIPY PC-A2 QFRET fluorescence | inhibition, % at 12.2 µM | 34% of 2,000 active | AID 743280, 2014;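 active means mean inhibition across triplicates above the hit cutoff set in the earlier primary screen, cut at about 19% in these data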;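 further: 0% = enzyme with DMSO and 100% = DMSO wells lacking enzyme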
BODIPY interf: 535nm fluorescence optical interference, confirmation, artefact control for HGIII-sPLA2 inhibitor project, biochemical, QFRET; shares compounds with HGIII-sPLA2 inh; BODIPY FL product fluorescence interference; inhibition, % at 12.2 µM; 8.5% of 2,000 active;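 active means average inhibition above the solvent-only control mean plus 3 SD, cut at about 6% in these data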;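 further: 0% = DMSO with substrate plus product and 100% = DMSO with substrate alone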
535nm interf DR: 535nm fluorescence optical interference, dose response, artefact control for HGIII-sPLA2 inhibitor project, biochemical, QFRET | shares compounds with HGIII-sPLA2 inh | BODIPY FL product fluorescence interference, cell-free | IC50, µM | 240 tested, under 10 active | AID 743455, 2014;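 active means IC50 at or below 10 µM; inactive means IC50 above 10 µM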
Active calls of the source: *.

Results for O=c1cc(C(F)(F)C(F)F)oc2ccccc12 ?
HGIII-sPLA2 inh: 25*; MT1-MMP act inh: -2; Efflux pump inh: 0; sPLA2 confirm: -2; BODIPY interf: -6

How did Cc1ccc(OCc2cc(C(=O)NCC3COCCO3)no2)cc1C (configuration not stated) do in these assays?
HGIII-sPLA2 inh: 1; MT1-MMP act inh: 1; Efflux pump inh: 0; TAG inh: 10

Results for COCCn1c(SCC(=O)Nc2cc(C)nn2-c2ccccc2)nnc1-c1ccncc1 ?
HGIII-sPLA2 inh: 20*; MT1-MMP act inh: -1; Efflux pump inh: 0; sPLA2 confirm: 4; BODIPY interf: -7

Results for CC(=O)OC1C2CCC1C([N+]1(C)CCCCC1)CC2 (configuration not stated) ?
HGIII-sPLA2 inh: 1; MT1-MMP act inh: -4; Efflux pump inh: 0; TAG inh: -23

Results for COC(=O)[C@]12C=CCN1[C@@H](c1ccc(OC)c(OC)c1)c1c(c3ccccc3n1S(=O)(=O)c1ccc(C)cc1)C2 ?
HGIII-sPLA2 inh: 2

How did Cc1cc2ccccc2n1CCNC(=O)c1cccs1 do in these assays?
HGIII-sPLA2 inh: -4; MT1-MMP act inh: 48; Efflux pump inh: 0; TAG inh: 0

How did CCCC(=O)NC(c1ccc(Cl)cc1)c1ccc2cccnc2c1O (configuration not stated) do in these assays?
HGIII-sPLA2 inh: 22*; MT1-MMP act inh: 1; Efflux pump inh: 0; TAG inh: 63; sPLA2 confirm: 24*; BODIPY interf: -5

What do the screens show for `CCN(Cc1ccc2c(c1)OCO2)C(=O)/C=C/c1cccc(Br)c1`?
HGIII-sPLA2 inh: -5; MT1-MMP act inh: 4; Efflux pump inh: 0

What do the screens show for `CCN=c1scc(C)n1/N=C/c1ccc(O)c(O)c1O`?
HGIII-sPLA2 inh: 22*; MT1-MMP act inh: 3; Efflux pump inh: 0; sPLA2 confirm: 24*; BODIPY interf: -11

What do the screens show for `O=C(C1CCCN(S(=O)(=O)c2ccccc2)C1)N1CCN(c2ccccc2)CC1` (configuration not stated)?
HGIII-sPLA2 inh: -5; MT1-MMP act inh: 11; Efflux pump inh: 0; TAG inh: -23

Results for CCCc1nn2c(=O)cc(CSCC(=O)Nc3ccccc3)nc2s1 ?
HGIII-sPLA2 inh: 9; MT1-MMP act inh: 2; Efflux pump inh: 0

What do the screens show for `Nc1ccc(N2CCN(c3cccc(Cl)c3)CC2)cc1`?
HGIII-sPLA2 inh: 23*; MT1-MMP act inh: 15; Efflux pump inh: -1; sPLA2 confirm: 10; BODIPY interf: 5

How did Cc1cc(C)c2nc(NNC(=O)c3ccc(S(=O)(=O)N4CCc5ccccc5C4)cc3)sc2c1 do in these assays?
HGIII-sPLA2 inh: 50*; MT1-MMP act inh: 8; Efflux pump inh: 0; TAG inh: 11; sPLA2 confirm: 36*; BODIPY interf: 2

How did Cc1cccc(C)c1NC(=O)C(C)N1CCCCC1 (configuration not stated) do in these assays?
HGIII-sPLA2 inh: -14; MT1-MMP act inh: 2; Efflux pump inh: 0; TAG inh: -3

What do the screens show for `O=C(OCc1nc2ccccc2s1)c1cc2ccccc2oc1=O`?
HGIII-sPLA2 inh: 22*; Efflux pump inh: 0; sPLA2 confirm: 9; BODIPY interf: -8

Results for O=C(Nc1nc(-c2ccccc2)c(C(=O)c2ccccc2)s1)c1ccc(S(=O)(=O)N2CCCCC2)cc1 ?
HGIII-sPLA2 inh: -7; MT1-MMP act inh: -20; Efflux pump inh: 0

Results for COCCN1C(=O)Cc2c1nc(N)c1c(N)nc(N3CCN(c4ccc(F)cc4)CC3)c(C#N)c21 ?
HGIII-sPLA2 inh: 18; MT1-MMP act inh: 1; Efflux pump inh: 0; TAG inh: 11

Results for CCOC(=O)c1[nH]c(C)c(C(=O)Nc2cc(Cl)ccc2C)c1C ?
HGIII-sPLA2 inh: -2; MT1-MMP act inh: 10; Efflux pump inh: 0

How did O=Cc1ccc(-c2nc3ccccc3s2)o1 do in these assays?
HGIII-sPLA2 inh: 3; MT1-MMP act inh: -2; Efflux pump inh: 0

How did CCOC(=O)CC(S(=O)(=O)c1ccccc1)S(=O)(=O)c1ccccc1 do in these assays?
HGIII-sPLA2 inh: 13; MT1-MMP act inh: -3; TAG inh: 30

How did O=C(Nc1nc(-c2ccccc2)c(-c2ccccc2)s1)c1ccc(S(=O)(=O)N2CCCCC2)cc1 do in these assays?
HGIII-sPLA2 inh: 23*; MT1-MMP act inh: -18; Efflux pump inh: 0; sPLA2 confirm: -8; BODIPY interf: 2

Results for O=C1c2ccccc2C(=O)c2c1cccc2N1CCOCC1 ?
HGIII-sPLA2 inh: 22*; MT1-MMP act inh: 4; Efflux pump inh: 0; TAG inh: -21; sPLA2 confirm: 32*; BODIPY interf: 5; 535nm interf DR: >122

Results for CCCCN(C)S(=O)(=O)c1c(C)[nH]c(=O)[nH]c1=O ?
HGIII-sPLA2 inh: 19*; MT1-MMP act inh: 0; Efflux pump inh: 0; sPLA2 confirm: 2; BODIPY interf: -4

Results for CCCNC(=O)c1ccc(N2CCC3(CC2)CC(c2ccccc2)=NO3)c(NC(=O)c2ccccc2)c1 ?
HGIII-sPLA2 inh: 1; MT1-MMP act inh: 3; Efflux pump inh: 0

Results for CS(=O)(=O)Nc1cccc(-c2cc(NC=O)c3ncc(-c4ccc(F)c(Cl)c4)n3c2)c1 ?
HGIII-sPLA2 inh: -19; MT1-MMP act inh: -5; TAG inh: 4

Results for CC(=O)OCC(=O)N1CCN(C(=O)C(=O)c2cccc(C(F)(F)F)c2)CC1 ?
HGIII-sPLA2 inh: 22*; sPLA2 confirm: 4; BODIPY interf: -3

Results for Cc1cccc(N2CN(Cc3cccnc3)CNC2=S)c1 ?
HGIII-sPLA2 inh: 19*; MT1-MMP act inh: -1; Efflux pump inh: 0; sPLA2 confirm: -4; BODIPY interf: -7

What do the screens show for `CCC(=O)NC(c1cccs1)c1cc([N+](=O)[O-])c2cccnc2c1OC` (configuration not stated)?
HGIII-sPLA2 inh: 19*; MT1-MMP act inh: 12; TAG inh: -1; sPLA2 confirm: 17; BODIPY interf: -4

How did COc1ccc(S(=O)(=O)N2CCOC23CCN(S(C)(=O)=O)CC3)cc1 do in these assays?
HGIII-sPLA2 inh: 16; MT1-MMP act inh: 0; Efflux pump inh: 0; TAG inh: -5

Results for COc1ccc(N/N=C/c2c(C(=O)O)ccc3ccccc23)cc1 ?
HGIII-sPLA2 inh: 19*; MT1-MMP act inh: -33; Efflux pump inh: 0; TAG inh: 49; sPLA2 confirm: 11; BODIPY interf: -6

Results for CCCn1c(=O)c(C(=O)NNC(=O)c2ccccc2Cl)c(O)c2ccccc21 ?
HGIII-sPLA2 inh: 21*; MT1-MMP act inh: 2; Efflux pump inh: 0; sPLA2 confirm: 20*; BODIPY interf: 1
